According to the EternaBench riboswitch data:

System: MS2 coat protein
Assay: apparent Kd, MS2 coat protein; higher = weaker binding; RNA-MaP array
Procedure, shortened: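 Sequenced DNA templates on an Illumina sequencing chip were transcribed into the designed RNAs. These were incubated at room temperature in Tris-HCl pH 7.5 buffer containing KCl, MgCl2, BSA, DTT, tRNA and Tween20 with fluorescently labeled MS2 coat protein at 1.5 nM to 3 μM, with or without input ligand. Apparent Kd is the median of binding-curve fits per cluster, and designs with fewer than 10 clusters measured were excluded.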

[1] = designed as: OFF switch for flavin mononucleotide, no ligand
[2] = ligand present: flavin mononucleotide, designed as: OFF switch for flavin mononucleotide
[3] = designed as: ON switch for flavin mononucleotide, no ligand
[4] = ligand present: flavin mononucleotide, designed as: ON switch for flavin mononucleotide
[5] = designed as: ON switch for theophylline, no ligand
[6] = ligand present: theophylline, designed as: ON switch for theophylline
[7] = designed as: ON switch for tryptophan, no ligand
[8] = ligand present: tryptophan, designed as: ON switch for tryptophan

Sequence | apparent Kd [1] | apparent Kd [2] | apparent Kd [3] | apparent Kd [4] | further results
UCGAUACCUCUAAUGAAGACAUGAGGAUCACCCAUGUUUAACAGAAGGUAGUCGGGAAGAUAGACUAAGGAUAUGUUGCAGGUG | 9.63 nM | 24.3 nM |  |  | 
AAUGGAAGGGAGAAGGCACGCUCUGUCGAACCGUGAGGAUAUCCAUCGGGUAAUAUACAUGAGGAUCACCCAUGUGGCGUCCAG |  |  | 25.8 nM | 14.6 nM | 
AGGGAACAUGAGGAUCACCCAUGUGCCGAUACCAGUGAUUUUCAGCACCCUUGGCAGCGGAACCUUUGUUAUAUUAUUCUUAGGG |  |  |  |  | apparent Kd [5]: 36.7 nM; apparent Kd [6]: 28.2 nM
GAACAUCGAGGAUAUACAUGAGGAUCACCCAUGUAUUAGAGGGUGCCCUAGCUCAAAAGUAGAAGGCGACAGGU | 9.8 nM | 12.7 nM |  |  | 
GAUGCAACGCAGAAGGUAACCCAAUUAGGAGAUCUACAUGAGGAUCACCCAUGUAUUUGGAAAAUUAAGGAUAUGCCGAGGAUC | 14.7 nM | 19.5 nM |  |  | 
CGGAUUUGGUAGAAGGUUUCGUCACAUAUCGCAAAAGGAUAUACUAAACAUGAGGAUCACCCAUGUGUCGUGGGAGUUAAUUCA | 72.3 nM | 70.5 nM |  |  | 
GAUUGGCUAGGAUAUACAGUGUCUAAGUCGACACCGUGAUAACAUGAGGAUCACCCAUGUAGAAGGAGCACAAA | 6.78 nM | 11.4 nM |  |  | 
CUCGAGUUUACAGGAUAUUAGGAAAUCGGAUAUUAAGAAGGGUAAAUGUACAUGAGGAUCACCCAUGUUCUCUGCUGCGUCAUA | 15.4 nM | 14.5 nM |  |  | 
UUUCGUAACCAACAUGAGGAUCACCCAUGUAGAAAGUUCCUAAGAAGGACAUAACCCAAUAGCAUGUAGGAUAUAAGUAAUCAC |  |  | 12.1 nM | 10.8 nM | 
GGCUACAUGAGGAUCACCCAUGUUUCUCGUCGAGGACCGGUACGGCCGCCACUCGUUGUUGGGACUCAGUAUCAGUCGUUAGUUU |  |  |  |  | apparent Kd [7]: 25.5 nM; apparent Kd [8]: 57 nM
AGGCUUAAAAUGGAGGAUAUCUGUCGCAAAACAUGAGGAUCACCCAUGUACAUAAUGGGCACCACAGAGAAGGCCAUGUACUUUUC |  |  | 27.5 nM | 11.7 nM | 
GACAUGAGGAUCACCCAUGUGGGAAAGGUGUACUCUUGCGACUAGGAUAUGUUGUGGUCCCAGAGACAGAAGGAGUGGCGACGU | 52.1 nM | 42 nM |  |  | 
AUAGAUAAGCAGAAGGGCUUGAGAUCCGUAACUAUUGACAUGAGGAUCACCCAUGUUCGUCCCUAGCAGGAUAUGCAAAGAAGC |  |  | 61.2 nM | 22.5 nM | 
CUUCAGGCGGAGGAUAUCUUACAGUUAUCGUACAGAGAAGGCCGCACAUGAGGAUCACCCAUGUCAGGCGACUU | 29.8 nM | 162 nM |  |  | 
UCAGUGGGUUCGGCCGCCACUUGAGUGAUGGUGCCUCAAUAAGUCUACAUGAGGAUCACCCAUGUAAGGACCGGGAAUUUUAUGG |  |  |  |  | apparent Kd (designed as: OFF switch for tryptophan, no ligand): 35.3 nM; apparent Kd (ligand present: tryptophan, designed as: OFF switch for tryptophan): 32.5 nM
GGGAAACAUGAGGAUCACCCAUGUGUACAUAAGUAAGGAUAUAGAAGAGGUGACAGUGGUCUAGAAGGUACAACAC |  |  | 65.6 nM | 46.4 nM | 
GUGCUACAUGAGGAUCACCCAUGUGUGUAACAACAAGGAUAUGAUGCUUUGCCCGAAAGGUCAGAAGGUGUACGGC |  |  | 12.9 nM | 11.1 nM | 
AAGAAGUACCAGAAGGGAGGAGGAAAUCUACAUGAGGAUCACCCAUGUACUUGCGGAUUUAAAUCUCAGGAUAUGGGAUACACA |  |  | 49.7 nM | 12.9 nM | 
GGAUAACCGAAGAAGGAGGUUUGUAUGGAAUACCUAGGAUAUUCGCGAGCGUGGGCCACAUGAGGAUCACCCAUGUCGGCAGUU | 12.8 nM | 10.4 nM |  |  | 
UGAUCAGAACAGAAGGAGUAGUCUGCCUUGCUACUAGGAUAUGUUACAUGAGGAUCACCCAUGUGUUUAGGAUUGCCAUAAAGG |  |  | 13.1 nM | 9.08 nM | 
AUUUAGCAUAUACAUGAGGAUCACCCAUGUCUGAUACAUAGUAGAAGGCCCGUUAAGACAUACAGGGAGGAUAUACGUACAUGU |  |  | 49 nM | 9.85 nM | 
GACAUCAUAGGAGGAUAUGUUUUCUAAAGACUGACAGAAGGCCAGAACAGUAAGAACAAAAGACAUGAGGAUCACCCAUGUGUU |  |  | 16.6 nM | 9.36 nM | 
GAUCAACAUGAGGAUCACCCAUGUCAGGAUAUGCAGACAGUCUUUACGUCAGUCGUAAGCAGAAGGGACUACGG | 52.5 nM | 69.6 nM |  |  | 
CGGUCACAUGAGGAUCACCCAUGUAAGGAUAUAGAUGUCUGUGUCAACCGACGGGCUUCUAGAAGGUACGGAUG | 18.6 nM | 18.1 nM |  |  | 
GGCUGACAUGAGGAUCACCCAUGUAGUGAUACCAGUAAGAGAAUAUACCCUUGGCAGCACAGGUAACAACUCGUCUCCAAAGUAA |  |  |  |  | apparent Kd [5]: 42.7 nM; apparent Kd [6]: 78.9 nM
CGUAAUAACUCACAGGAUAUGCGAGAGGAGACAUGAGGAUCACCCAUGUGACCAUGAAUAUUCCUGCAGAAGGGUGAUAAAUCAUU |  |  | 13 nM | 18 nM | 
AUAGAGGAAGGAUAUACAUGAGGAUCACCCAUGUAACGAAGUAGUUGGAUGCCAUGAAGUAGAAGGUCCAGAUG | 14.5 nM | 13.6 nM |  |  | 

Sequence | apparent Kd [1] | apparent Kd [2] | apparent Kd [3] | apparent Kd [4] | further results
UACGUGUUAGGAUAUCGAGUAGUAUGGCUGGCCUGCAAAACCGAGAAGGAACAUGAGGAUCACCCAUGUAUCUU | 8.05 nM | 11.3 nM |  |  | 
CCACGGAGUUUAGGAUAUGUCGGCUUGGAGUUUACAGAAGGAAAUUGCGCAGCCACAUGAGGAUCACCCAUGUUCGGAAAUACG |  |  | 31 nM | 21.4 nM | 
AGUGGACUGAGGCAGGAUAUCUAUUCAGGAACAUGAGGAUCACCCAUGUCAUGAAAUGACUCGUGAGAGAAGGGCCGUCAACUUAU |  |  | 22.9 nM | 29.5 nM | 
CUCAAUUAAGAGAAGGUUACUUGUGUUACGUGUAAAGGAUAUCUAAGCGCUAGGCACAUGAGGAUCACCCAUGUUCCUGCCUUU |  |  | 7.64 nM | 6.03 nM | 
CACUACAUGAGGAUCACCCAUGUAUACUGACGAGGACCGGUACGGCCGCCACUCGAACCGAAACCGACUUCAUUCUGUGUACCAU |  |  |  |  | apparent Kd [7]: 15.4 nM; apparent Kd [8]: 16.2 nM
UAGAGGUACGUUGGCGAACAUGAGGAUCACCCAUGUAAAUGAAGAAGGUGUGUUGCGCAAAACGACAAGGAUAUUCAAGACAUC |  |  | 83.4 nM | 50.7 nM | 
UAAUUCAGGGAGAAGGUCUGAUCGUAACAUGCAGAAGGAUAUCCCAAUAACAUGAGGAUCACCCAUGUUUUGUUAUGCGUCAAC |  |  | 83 nM | 19.8 nM | 
AGCGCUUAACCAUAGGAUAUAUUGAUCAUUACAUGAGGAUCACCCAUGUGUCGAAGAAGGCAAUCAUAGAAGGAUGUCAUGUCGCU |  |  | 26.7 nM | 17.3 nM | 
GGCACACAUGAGGAUCACCCAUGUGGCGAUACCAGUUGAUGGUAAAACCCUUGGCAGCGCCAGUCACAUGCAGAUAGUUACUGAA |  |  |  |  | apparent Kd [5]: 13.9 nM; apparent Kd [6]: 16.5 nM
UAGCAUAGUACGGCCGCCACUCCUGGUUCCCGGCCGUGUGUAAGACAUGAGGAUCACCCAUGUAGGAGGACCGGGUAUCGCUUGC |  |  |  |  | apparent Kd [7]: 14 nM; apparent Kd [8]: 15.2 nM
CAGGGACAUGAGGAUCACCCAUGUAAGGAUAUGCCCAAAAGAGCGACUACUAAAGGAGGCAGAAGGUACGAACG | 28.6 nM | 31.6 nM |  |  | 
AGGAAACAUGAGGAUCACCCAUGUGAGGAUAUACAAAAGAGCGAAAGAAGAAAUUAAUGUAGAAGGCACGUCAA | 15.1 nM | 13.3 nM |  |  | 
AUCGAUAAGAAGAAGGCAUUGGCGAUGACGUUAUGAGGAUAUUCAACUACAGCUUGACCACUACAUGAGGAUCACCCAUGUGAA |  |  | 19.6 nM | 12.1 nM | 
GAGGCGAAGGAGAAGGCCGCCAGUAAAGGUGACCGUAACAUGAGGAUCACCCAUGUGGAAUAAACGGAGGAUAUCCCUUCUCAG | 19 nM | 21.8 nM |  |  | 
AUGUCGGCAGGAUAUACUGGAACUUGACCCGUGAACACGAUACAUGAGGAUCACCCAUGUAGAAGGGCCUAAAA | 11.5 nM | 43.4 nM |  |  | 
UCUAGUGCAUAGGAUAUCAUGGUUCAUUAGUACUGAGAAGGAUGCACAUGAGGAUCACCCAUGUUCUCUGACAG | 26.2 nM | 80.5 nM |  |  | 
GCACGAGUAAGACCUGACUUCAACAAUGAUACCAGACUAGUAAACGUCCCUUGGCAGCAUCAGACAUGAGGAUCACCCAUGUGGC |  |  |  |  | apparent Kd (designed as: OFF switch for theophylline, no ligand): 27 nM; apparent Kd (ligand present: theophylline, designed as: OFF switch for theophylline): 29.4 nM
UACGGAGCUCAGAAGGGACACUGCGGAGAUAUGUCAGGAUAUGACUUCUUAUCGUGUGGUGACAUGAGGAUCACCCAUGUGCUU | 209 nM | 338 nM |  |  | 
AAGGUCCAAGAGAAGGCGCUCAUGGGAUCAAGACAUGAGGAUCACCCAUGUUGGCGCAGCACAAGCGAGGAUAUCUCCACCGGC |  |  | 420 nM | 330 nM | 
CUGAAGUCUGACCCUCGAAACAUGAGGAUCACCCAUGUAGUCAGAAGGCGAUUGUGAGCAGGAAUCGAGGAUAUGAACUAGUUU | 7.72 nM | 10 nM |  |  | 
UUCACAAGAAUUUACAUGAGGAUCACCCAUGUCCUUGCAAAGGAGGAUAUUGAGUACAAGACCUACAAGAAGGCCAGAGACAAG |  |  | 46.4 nM | 15.5 nM | 
CACAAACCAGAGAAGGCCCUAAGAGUAUAGAGAAUACGAAACAUGAGGAUCACCCAUGUCAUAUGGGAGGAUAUCAACAAGAUU |  |  | 135 nM | 11.3 nM | 
AAUCAGAAAGGAUAUACAAGGAUUUUAUAUAGCACUGCUGGACAUGAGGAUCACCCAUGUAGAAGGUUCGCCCU | 11.3 nM | 9.51 nM |  |  | 
UAUUAACAUGAGGAUCACCCAUGUUAUAGAGACCUAGGAUAUGCUUGCAUCCUCGCUCGUGCAGAAGGAGGUUUAU |  |  | 7.08 nM | 5.88 nM | 
UACCUUAGCAACAUGAGGAUCACCCAUGUUUGGUGGCGAAUUAGAAGGGACAGCAUUUAUACAAGUCAGGAUAUAAUUUAGGGA | 16.5 nM | 11.6 nM |  |  | 
CCCACGUACGAGAAGGCACCGGUUUGAUCCACGUAAGUCCUUUACAUGAGGAUCACCCAUGUAGGUGAGGAUAUCGUCAUGACU | 160 nM | 264 nM |  |  | 
AAGGAACAUGAGGAUCACCCAUGUGCUUGCCAGCAAGGAUAUGGUUGUGACAUCUAUAUGCCAGAAGGUGCCGGAC |  |  | 286 nM | 85.6 nM | 
